# Assays:
# Assay type in all cases: functional
# Aspergillus fumigatus [1] = test: Antimicrobial activity against Aspergillus fumigatus isolate 22 by oxygen consumption method
# Summary of the method: (§1)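 Conidial suspension in RPMI 1640 broth, 1.5 ml, with two drug concentrations (0.25 and 2 μg/ml). Tubes agitated 12 h at 37°C in a biological oxygen monitor. Available oxygen monitored continuously and quantified to assign the MIC.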
# Aspergillus fumigatus [2] = test: Antimicrobial activity against Aspergillus fumigatus isolate 18 by CLSI M38-A2 broth microdilution method
# Summary of the method: (§2)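 Posaconazole broth microdilution follows CLSI M38-A2. The MIC is the lowest concentration with no visible growth at 48 h. Candida parapsilosis ATCC 22019 and Candida krusei ATCC 6258 were included as QC strains in every run.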
# Aspergillus fumigatus [3] = test: Antimicrobial activity against Aspergillus fumigatus isolate 22 after 48 hrs by Etest; conditions: isolate 22, 48 h
# Summary of the method: (§3)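 Etest strips on RPMI 1640 agar with 2% glucose, pH 7.0, run per manufacturer's instructions. Incubated at 35°C; MIC read at 48 h.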
# Aspergillus fumigatus [4] = test: Antimicrobial activity against Aspergillus fumigatus isolate 6 after 48 hrs by Etest; conditions: isolate 6, 48 h
# Aspergillus fumigatus [5] = test: Antimicrobial activity against Aspergillus fumigatus isolate 12 after 24 hrs by Etest; conditions: isolate 12, 24 h
# Summary of the method: (§4)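 Posaconazole Etest strips placed on RPMI 1640 agar with 2% glucose, pH 7.0, and run per the strip maker's instructions. Incubation at 35°C, with the MIC read at 24 h and at 48 h.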
# Aspergillus fumigatus [6] = test: Antimicrobial activity against Aspergillus fumigatus isolate 2 by CLSI M38-A2 broth microdilution method; summary of the method: as §2
# Aspergillus fumigatus [7] = test: Antimicrobial activity against Aspergillus fumigatus isolate 27 after 48 hrs by Etest; conditions: isolate 27, 48 h; summary of the method: as §3
# Aspergillus fumigatus [8] = test: Antimicrobial activity against Aspergillus fumigatus isolate 2 after 48 hrs by Etest; conditions: isolate 2, 48 h; summary of the method: as §4
# Aspergillus fumigatus [9] = test: Antimicrobial activity against Aspergillus fumigatus isolate 48 after 48 hrs by Etest; conditions: isolate 48, 48 h
# Aspergillus fumigatus [10] = test: Antimicrobial activity against Aspergillus fumigatus isolate 28 by CLSI M38-A2 broth microdilution method
# Summary of the method: (§5)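 Reference broth microdilution per CLSI M38-A2. MIC read as absence of visible growth at 48 h. C. parapsilosis ATCC 22019 and C. krusei ATCC 6258 QC strains run in each test session.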
# Aspergillus fumigatus [11] = test: Antimicrobial activity against Aspergillus fumigatus isolate 37 by oxygen consumption method
# Summary of the method: (§6)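 Conidial suspension in RPMI 1640 broth, tested at two posaconazole levels (0.25 and 2 μg/ml). Agitated for 12 h at 37°C in a biological oxygen monitor. MIC derived from continuous monitoring and quantification of the available oxygen.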
# Aspergillus fumigatus [12] = test: Antimicrobial activity against Aspergillus fumigatus isolate 44 after 48 hrs by Etest; conditions: isolate 44, 48 h
# Aspergillus fumigatus [13] = test: Antimicrobial activity against Aspergillus fumigatus isolate 45 by CLSI M38-A2 broth microdilution method
# Aspergillus fumigatus [14] = test: Antimicrobial activity against Aspergillus fumigatus isolate 16 by CLSI M38-A2 broth microdilution method; summary of the method: as §2
# Aspergillus fumigatus [15] = test: Antimicrobial activity against Aspergillus fumigatus isolate 21 by CLSI M38-A2 broth microdilution method; summary of the method: as §5
# Aspergillus fumigatus [16] = test: Antimicrobial activity against Aspergillus fumigatus isolate 41 after 48 hrs by Etest; conditions: isolate 41, 48 h
# Summary of the method: (§7)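 Posaconazole Etest strips on RPMI 1640 agar with 2% glucose, pH 7.0, run per the strip maker's instructions. Incubated at 35°C. MIC read at 24 h and at 48 h, matching the time in each line.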
# Aspergillus fumigatus [17] = test: Antimicrobial activity against Aspergillus fumigatus isolate 12 by CLSI M38-A2 broth microdilution method; summary of the method: as §2
# Aspergillus fumigatus [18] = test: Antimicrobial activity against Aspergillus fumigatus isolate 34 by oxygen consumption method; summary of the method: as §6
# Aspergillus fumigatus [19] = test: Antimicrobial activity against Aspergillus fumigatus isolate 28 after 48 hrs by Etest; conditions: isolate 28, 48 h; summary of the method: as §3
# Aspergillus fumigatus [20] = test: Antimicrobial activity against Aspergillus fumigatus isolate 39 by CLSI M38-A2 broth microdilution method
# Summary of the method: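 CLSI M38-A2 broth microdilution with posaconazole. MIC taken as the lowest concentration with no visible growth at 48 h. C. parapsilosis ATCC 22019 and C. krusei ATCC 6258 were included as QC strains in every run.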
# Aspergillus fumigatus [21] = test: Antimicrobial activity against Aspergillus fumigatus isolate 23 after 24 hrs by Etest; conditions: isolate 23, 24 h
# Summary of the method: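 Etest strips on RPMI 1640 agar with 2% glucose, pH 7.0, run per manufacturer's instructions. Incubated at 35°C; MIC read at 24 h.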
# Aspergillus fumigatus [22] = test: Antimicrobial activity against Aspergillus fumigatus isolate 5 after 48 hrs by Etest; conditions: isolate 5, 48 h
# Aspergillus fumigatus [23] = test: Antimicrobial activity against Aspergillus fumigatus isolate 48 by oxygen consumption method
# Aspergillus fumigatus [24] = test: Antimicrobial activity against Aspergillus fumigatus isolate 8 by CLSI M38-A2 broth microdilution method
# Aspergillus fumigatus [25] = test: Antimicrobial activity against Aspergillus fumigatus isolate 39 after 48 hrs by Etest; conditions: isolate 39, 48 h; summary of the method: as §7
# Aspergillus fumigatus [26] = test: Antimicrobial activity against Aspergillus fumigatus isolate 4 after 48 hrs by Etest; conditions: isolate 4, 48 h; summary of the method: as §7
# Aspergillus fumigatus [27] = test: Antimicrobial activity against Aspergillus fumigatus isolate 18 after 24 hrs by Etest; conditions: isolate 18, 24 h; summary of the method: as §4
# Aspergillus fumigatus [28] = test: Antimicrobial activity against Aspergillus fumigatus isolate 49 by CLSI M38-A2 broth microdilution method
# Aspergillus fumigatus [29] = test: Antimicrobial activity against Aspergillus fumigatus isolate 13 by CLSI M38-A2 broth microdilution method; summary of the method: as §2
# Aspergillus fumigatus [30] = test: Antimicrobial activity against Aspergillus fumigatus isolate 31 by CLSI M38-A2 broth microdilution method; summary of the method: as §5
# Aspergillus fumigatus [31] = test: Antimicrobial activity against Aspergillus fumigatus isolate 40 after 24 hrs by Etest; conditions: isolate 40, 24 h; summary of the method: as §7
# Aspergillus fumigatus [32] = test: Antimicrobial activity against Aspergillus fumigatus isolate 23 after 48 hrs by Etest; conditions: isolate 23, 48 h; summary of the method: as §3
# Aspergillus fumigatus [33] = test: Antimicrobial activity against Aspergillus fumigatus isolate 9 after 48 hrs by Etest; conditions: isolate 9, 48 h
# Aspergillus fumigatus [34] = test: Antimicrobial activity against Aspergillus fumigatus isolate 26 by CLSI M38-A2 broth microdilution method; summary of the method: as §5
# Aspergillus fumigatus [35] = test: Antimicrobial activity against Aspergillus fumigatus isolate 12 by oxygen consumption method
# Summary of the method: (§8)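 Conidial suspension in RPMI 1640 broth with posaconazole at 0.25 and 2 μg/ml. Tubes agitated 12 h at 37°C in a biological oxygen monitor. Available oxygen was monitored continuously, and the MIC was assigned from the oxygen quantification.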
# Aspergillus fumigatus [36] = test: Antimicrobial activity against Aspergillus fumigatus isolate 13 after 24 hrs by Etest; conditions: isolate 13, 24 h; summary of the method: as §4
# Aspergillus fumigatus [37] = test: Antimicrobial activity against Aspergillus fumigatus isolate 46 after 24 hrs by Etest; conditions: isolate 46, 24 h
# Aspergillus fumigatus [38] = test: Antimicrobial activity against Aspergillus fumigatus isolate 18 after 48 hrs by Etest; conditions: isolate 18, 48 h; summary of the method: as §4
# Aspergillus fumigatus [39] = test: Antimicrobial activity against Aspergillus fumigatus isolate 20 after 24 hrs by Etest; conditions: isolate 20, 24 h; summary of the method: as §4
# Aspergillus fumigatus [40] = test: Antimicrobial activity against Aspergillus fumigatus isolate 21 by oxygen consumption method; summary of the method: as §1
# Aspergillus fumigatus [41] = test: Antimicrobial activity against Aspergillus fumigatus isolate 40 after 48 hrs by Etest; conditions: isolate 40, 48 h; summary of the method: as §7
# Aspergillus fumigatus [42] = test: Antimicrobial activity against Aspergillus fumigatus isolate 25 after 48 hrs by Etest; conditions: isolate 25, 48 h; summary of the method: as §3
# Aspergillus fumigatus [43] = test: Antimicrobial activity against Aspergillus fumigatus isolate 39 after 24 hrs by Etest; conditions: isolate 39, 24 h; summary of the method: as §7
# Aspergillus fumigatus [44] = test: Antimicrobial activity against Aspergillus fumigatus isolate 17 by oxygen consumption method; summary of the method: as §8
structure (smiles),measurement,setting,value
CC[C@@H]([C@H](C)O)n1ncn(-c2ccc(N3CCN(c4ccc(OC[C@@H]5CO[C@@](Cn6cncn6)(c6ccc(F)cc6F)C5)cc4)CC3)cc2)c1=O [POSACONAZOLE],MIC,Aspergillus fumigatus [1],≤ 0.25 µg/mL
same,MIC,Aspergillus fumigatus [2],0.125 µg/mL
same,MIC,Aspergillus fumigatus [3],0.25 µg/mL
same,MIC,Aspergillus fumigatus [4],4 µg/mL
same,MIC,Aspergillus fumigatus [5],0.25 µg/mL
same,MIC,Aspergillus fumigatus [6],0.5 µg/mL
same,MIC,Aspergillus fumigatus [7],0.25 µg/mL
same,MIC,Aspergillus fumigatus [8],1 µg/mL
same,MIC,Aspergillus fumigatus [9],≤ 0.03 µg/mL
same,MIC,Aspergillus fumigatus [10],0.25 µg/mL
same,MIC,Aspergillus fumigatus [11],≤ 0.25 µg/mL
same,MIC,Aspergillus fumigatus [12],0.06 µg/mL
same,MIC,Aspergillus fumigatus [13],0.125 µg/mL
same,MIC,Aspergillus fumigatus [14],0.125 µg/mL
same,MIC,Aspergillus fumigatus [15],0.125 µg/mL
same,MIC,Aspergillus fumigatus [16],≤ 0.03 µg/mL
same,MIC,Aspergillus fumigatus [17],0.125 µg/mL
same,MIC,Aspergillus fumigatus [18],≤ 0.25 µg/mL
same,MIC,Aspergillus fumigatus [19],0.25 µg/mL
same,MIC,Aspergillus fumigatus [20],0.06 µg/mL
same,MIC,Aspergillus fumigatus [21],0.25 µg/mL
same,MIC,Aspergillus fumigatus [22],> 16 µg/mL
same,MIC,Aspergillus fumigatus [23],≤ 0.25 µg/mL
same,MIC,Aspergillus fumigatus [24],0.125 µg/mL
same,MIC,Aspergillus fumigatus [25],2 µg/mL
same,MIC,Aspergillus fumigatus [26],0.25 µg/mL
same,MIC,Aspergillus fumigatus [27],0.125 µg/mL
same,MIC,Aspergillus fumigatus [28],0.125 µg/mL
same,MIC,Aspergillus fumigatus [29],0.125 µg/mL
same,MIC,Aspergillus fumigatus [30],0.125 µg/mL
same,MIC,Aspergillus fumigatus [31],0.125 µg/mL
same,MIC,Aspergillus fumigatus [32],0.25 µg/mL
same,MIC,Aspergillus fumigatus [33],0.5 µg/mL
same,MIC,Aspergillus fumigatus [34],0.125 µg/mL
same,MIC,Aspergillus fumigatus [35],≤ 0.25 µg/mL
same,MIC,Aspergillus fumigatus [36],0.25 µg/mL
same,MIC,Aspergillus fumigatus [37],0.125 µg/mL
same,MIC,Aspergillus fumigatus [38],0.25 µg/mL
same,MIC,Aspergillus fumigatus [39],0.25 µg/mL
same,MIC,Aspergillus fumigatus [40],≤ 0.25 µg/mL
same,MIC,Aspergillus fumigatus [41],0.25 µg/mL
same,MIC,Aspergillus fumigatus [42],0.25 µg/mL
same,MIC,Aspergillus fumigatus [43],1 µg/mL
same,MIC,Aspergillus fumigatus [44],≤ 0.25 µg/mL
